Data taken from ChEMBL document CHEMBL1133084, “Synthesis of novel 3,7-substituted-2-(3',4'-dihydroxyphenyl)flavones with improved antioxidant activity” (J Med Chem, 2000).
One block for each molecule: values may come before it.

What was measured:
[1] = Antioxidant activity was determined using trolox equivalent antioxidant capacity assay.; format: functional
Procedure, shortened: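 ABTS (1.23 mg/mL) and ABAP (3.96 mg/mL) in 50 mM phosphate buffer pH 7.4 heated 70 °C for 20 min to generate ABTS radical. Test compound (stock in N2-purged DMSO:water 1:1; final DMSO ≤0.25%) incubated with ABTS•+ solution 5 min at 37 °C. Absorbance read at 734 nm. Trolox calibration 0–20 μM; TEAC = mM trolox equivalent to 1 mM compound.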

Rattus norvegicus = species on record: Rattus norvegicus; assay: Inhibitory effect on the oxidative degradation of membrane lipids (lipid peroxidation assay) in microsomes of rat.; format: functional
Procedure, shortened: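 Liver microsomes from male Wistar rats (200–220 g), washed in 50 mM Tris-HCl pH 7.4 and heat-inactivated at 100 °C ≥2 min, then diluted to 1.5 mg/mL. Peroxidation started with 10 μM FeSO4; final DMSO ≤2.5%. TBA-reactive substances sampled at 0–60 min and absorbance read at 535-600 nm after heating. IC50 interpolated from % inhibition at several concentrations; mean ± SEM, n = 3-5.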

Structure (SMILES): O=c1cc(-c2ccc(O)c(O)c2)oc2cc(O)ccc12
- Activity [1]: 4.3 mM
- IC50 (Rattus norvegicus): 11 µM

Structure (SMILES): C[N+](C)(C)CCCOc1c(-c2ccc(O)c(O)c2)oc2cc(O)ccc2c1=O
- Activity [1]: 5.1 mM
- IC50 (Rattus norvegicus): 3.8 µM

Structure (SMILES): CN(C)CCCOc1ccc2c(=O)cc(-c3ccc(O)c(O)c3)oc2c1
- Activity [1]: 2.9 mM
- IC50 (Rattus norvegicus): 8.1 µM

Structure (SMILES): O=C(O)COc1c(-c2ccc(O)c(O)c2)oc2ccccc2c1=O
- Activity [1]: 7.6 mM
- IC50 (Rattus norvegicus): 6.5 µM

Structure (SMILES): COc1ccc2c(=O)cc(-c3ccc(O)c(O)c3)oc2c1
- Activity [1]: 3.3 mM
- IC50 (Rattus norvegicus): 2.5 µM

Structure (SMILES): C[N+](C)(C)CCCOc1ccc2c(=O)cc(-c3ccc(O)c(O)c3)oc2c1
- Activity [1]: 1.9 mM
- IC50 (Rattus norvegicus): 37.3 µM

Structure (SMILES): O=c1c(O)c(-c2ccc(O)c(O)c2)oc2ccccc12
- Activity [1]: 4.5 mM
- IC50 (Rattus norvegicus): 1.8 µM

Structure (SMILES): O=c1c(O)c(-c2ccc(O)c(O)c2)oc2cc(OCCO)ccc12
- Activity [1]: 4.9 mM
- IC50 (Rattus norvegicus): 13.8 µM

Structure (SMILES): O=c1cc(-c2ccc(O)c(O)c2)oc2cc(OCCO)ccc12
- Activity [1]: 4.3 mM
- IC50 (Rattus norvegicus): 16.4 µM

Structure (SMILES): O=c1c(OCCO)c(-c2ccc(O)c(O)c2)oc2cc(O)ccc12
- Activity [1]: 3.4 mM
- IC50 (Rattus norvegicus): 21.7 µM

Now those with a lower IC50 (Rattus norvegicus), led by results:

- IC50 (Rattus norvegicus): 1.6 µM
Structure (SMILES): COc1c(-c2ccc(O)c(O)c2)oc2cc(O)ccc2c1=O
- Activity [1]: 5.9 mM

- IC50 (Rattus norvegicus): 1.4 µM
Structure (SMILES): C[N+](C)(C)CCCCCCOc1c(-c2ccc(O)c(O)c2)oc2ccccc2c1=O
- Activity [1]: 4.3 mM

- IC50 (Rattus norvegicus): 1.3 µM
Structure (SMILES): COc1c(-c2ccc(O)c(O)c2)oc2ccccc2c1=O
- Activity [1]: 4.4 mM

- IC50 (Rattus norvegicus): 1.2 µM
Structure (SMILES): C[N+](C)(C)CCCOc1c(-c2ccc(O)c(O)c2)oc2ccccc2c1=O
- Activity [1]: 4.2 mM

- IC50 (Rattus norvegicus): 1 µM
Structure (SMILES): CN(C)CCCOc1c(-c2ccc(O)c(O)c2)oc2ccccc2c1=O
- Activity [1]: 3.4 mM

- IC50 (Rattus norvegicus): 1 µM
Structure (SMILES): C[N+](C)(C)CCCCCCCCOc1c(-c2ccc(O)c(O)c2)oc2ccccc2c1=O
- Activity [1]: 3.3 mM

- IC50 (Rattus norvegicus): 0.6 µM
Structure (SMILES): O=c1c(OCCO)c(-c2ccc(O)c(O)c2)oc2ccccc12
- Activity [1]: 4.4 mM

- IC50 (Rattus norvegicus): 0.2 µM
Structure (SMILES): O=c1c(O)c(-c2ccc(O)c(O)c2)oc2cc(O)ccc12 [FISETIN]
- Activity [1]: 5.6 mM
